Data reported in ChEMBL document CHEMBL4665721, “Mdm2 inhibitors as a platform for the design of P-glycoprotein inhibitors” (Bioorg Med Chem Lett, 2020).
Active and inactive are the calls of the source. No cut-off for these calls is given here.

Experiments:
[1] = species: Homo sapiens; experiment: Inhibition of P-gp-mediated Rhodamine-123 efflux in human p53 -/- H1299 cells assessed as Rhodamine-123 accumulation measured after 40 mins by spectrofluorimetry
[2] = species: Homo sapiens; experiment: Inhibition of P-gp-mediated Rhodamine-123 efflux in human MCF7 cells assessed as Rhodamine-123 accumulation measured after 40 mins by spectrofluorimetry; assay type: cell-based
In short: (§1)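 Cells in DMEM, 96-well plates, grown to 30% confluency, then co-treated with compounds and Rhodamine 123 (1 μM in solution). Even cell distribution checked by imaging. After 40 min, cells were washed and Rhodamine 123 fluorescence read on a plate reader (ex 488 nm, em 515-575 nm). Signal with 0.5 μM tariquidar in each line set to 100%. Triplicate; mean ± SEM.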

[3] = species: Homo sapiens; experiment: Inhibition of P-gp-mediated Rhodamine-123 efflux in human p53 -/- HCT-116 assessed as Rhodamine-123 accumulation measured after 40 mins by spectrofluorimetry
In short: as §1

[4] = tested on: NCI-H1299; experiment: Growth inhibition of human p53 -/- H1299 cells upto 10 uM incubated for 48 hrs; details: dose microM <=10, time 48.0 hrs
[5] = tested on: HCT-116; experiment: Growth inhibition of human p53 -/- NCI-HCT-116 cells upto 10 uM incubated for 48 hrs; assay type: functional, cell-based; details: dose microM <=10, time 48.0 hrs
In short: (§2)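 Cells plated in DMEM and grown 48 h in 96-well optical-bottom plates before treatment. Compounds were added as 200X dilutions of DMSO stocks and tested up to 10 μM. After 48 h, wells were washed with PBS and monolayer confluence was scored by brightfield imaging. Untreated cells served as controls. Triplicate; mean ± SEM.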

[6] = tested on: MCF7; experiment: Growth inhibition of human MCF7 upto 10 uM incubated for 48 hrs; assay type: functional, cell-based; details: dose microM <=10, time 48.0 hrs
In short: as §2

Compound	inhibition [1]	inhibition [2]	inhibition [3]	inhibition [4]	inhibition [5]	inhibition [6]
COc1ccc(C2=N[C@@H](c3ccc(Cl)cc3)[C@@H](c3ccc(Cl)cc3)N2C(=O)N2CCNC(=O)C2)c(OC(C)C)c1	Active					
N[C@H](C(=O)OCCCOC1(c2ccc(Cl)cc2)c2ccccc2C(=O)N1Cc1ccc(Cl)cc1)c1ccccc1 (stereo not given in full)	Active	Active	Active			
COc1cc2c(cc1OC)CN(CCc1ccc(NC(=O)c3cc(OC)c(OC)cc3NC(=O)c3cnc4ccccc4c3)cc1)CC2				inactive	inactive	inactive
CC(C)[C@@H](CS(=O)(=O)C(C)C)N1C(=O)[C@@](C)(CC(=O)O)C[C@H](c2cccc(Cl)c2)[C@H]1c1ccc(Cl)cc1	Active	inactive	inactive	Active	Active	
O=C(NCc1ccc(F)cc1)c1ccc(/C=C2\C(=O)N(CN3CCN(Cc4cccc(Cl)c4)CC3)c3ccc(Cl)cc32)cc1	Active	Active	Active			
